From PubChem BioAssay
The list is not random: actives were taken first. Their share in the collection is about 2.9%.
TRPC4 potent: positive allosteric modulators of TRPC4, primary screen, cell-based, mouse TRPC4beta, HEK293 mu-opioid, Fluo-4 calcium. Short transient receptor potential channel 4 (Mus musculus), Q9QUQ5. DAMGO EC20, Fluo-4 Ca2+ flux; stronger effect = higher value. B-score at 10 µM. 310,000 compounds, 0.42% hits. AID 2227, 2009;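 active = B-score of calcium response area above 5 SD of library B-scores, with initial fluorescence ratio within 5 SD of library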
Kir21 block: inhibitors of mouse Kir2.1 inward-rectifier potassium channel; Inward rectifier potassium channel 2 (Mus musculus), P35561; HEK293-Kir2.1, FluxOR thallium flux fluorescence; stronger effect = lower value; B-score at 10 µM; 310,000 compounds, 0.85% hits;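 active = fluorescence ratio B-score at or below minus 3 SD of library scores, with starting-brightness B-score within 2 SD, cut at about -4.2 in these data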;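 also: channel flux triggered by added potassium and thallium sulfate stimulus; B-score of peak minus minimum fluorescence over baseline after thallium stimulus; more negative B-score means stronger Kir2.1 block with less thallium influx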
TRPC4 act: activators of mouse TRPC4 channel, primary screen, Fluo4 calcium, HEK293 TRPC4beta/mu-opioid cells; Short transient receptor potential channel 4 (Mus musculus), Q9QUQ5; Fluo4 calcium fluorescence; stronger effect = higher value; B-score at 10 µM; 310,000 compounds, 0.49% hits; AID 2237, 2010;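 active = B-score above 5 SD of library B-scores, and initial fluorescence ratio not above library mean plus 5 SD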;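 also: positive B-score marks a calcium rise read as TRPC4 activation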
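Material: TRPC4beta and mu-opioid receptor HEK293 stable cells | Incubation: 45 min room-temperature Fluo4 loading, 110 s read | Detection: Kinetic Fluo4 calcium fluorescence | Measure: Integrated baseline-normalised fluorescence ratio, converted to per-well B score | Benchmarks: Low control buffer alone, high control maximal DAMGO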
TRPC6 act: mouse TRPC6 channel activators, primary screen, cell-based, HEK293, membrane potential dye | Short transient receptor potential channel 6 (Mus musculus), Q61143 | HEK293-TRPC6 membrane potential dye fluorescence; stronger effect = higher value | B-score at 10 µM | 310,000 compounds, 0.13% hits;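 active = B-score of the integrated fluorescence ratio above library mean plus 3 SD, and starting fluorescence ratio within library mean plus 5 SD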;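 also: higher score means more depolarization so channel activation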
TRPC4 block: inhibitors of mouse TRPC4 channel, primary screen, Fluo4 calcium, HEK293 TRPC4beta/mu-opioid cells | Short transient receptor potential channel 4 (Mus musculus), Q9QUQ5 | DAMGO-evoked Fluo4 calcium flux; stronger effect = lower value | B-score at 10 µM | 300,000 compounds, 0.39% hits;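 active = B-score over 3 SD under the library average, no early fluorescence shift, positive overall ratio signal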
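Material: HEK293 cells with stable TRPC4beta plus mu-opioid receptor expression / Probe or stimulus: DAMGO in two steps, submaximal then maximal / Compound: single concentration per test compound / Technique: kinetic Fluo4 fluorescence imaging of calcium influx / Read-out: per-well B score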
TRPC6 inhibitor: mouse TRPC6 channel inhibitors, primary screen, cell-based, HEK293, membrane potential dye. Short transient receptor potential channel 6 (Mus musculus), Q61143. B-score at 10 µM. AID 2553, 2010. ACh-evoked depolarization; stronger effect = lower value. 310,000 compounds, 1.1% hits;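 active = B-score under library mean minus 3 SD, initial fluorescence not abnormally high, positive integrated signal ratio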;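 also: B-score derived from integrated fluorescence ratio over the kinetic read; more negative B-score means stronger inhibition of depolarization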
Numbers stand for hits; – = inactive.

SMILES | TRPC4 potent | Kir21 block | TRPC4 act | TRPC6 act | TRPC4 block | TRPC6 inhibitor
COc1ccccc1Oc1ccc(NC(=O)Cc2ccccc2)cc1 | – | – | – | – | – | –
Cc1ccc(OCC(=O)Nc2ccccc2F)cc1C | – | – | – | – | – | –
CCOC(=O)c1c(C)[nH]c(C)c1C(=O)COC(=O)/C=C/c1ccc(Cl)cc1 | – | – | – | – | – | –
CC1CCC(NC(=O)CCS(=O)(=O)c2ccc3c(c2)NC(=O)C(C)S3)CC1 (stereo not drawn) | – | – | – | – | – | –
Cc1ccc(CNC(=O)c2ccc(OCC(C)C)cc2)n1C | – | – | – | – | – | –
CCOC(=O)C1(Cc2ccccc2)CCN(Cc2cn[nH]c2-c2ccccc2)CC1 | – | -4.84 | 126 | – | – | –
COC(=O)NCC(c1cccnc1)N1CCN(c2ccccc2OC)CC1 (stereo not drawn) | – | – | 69 | – | – | –
Cc1cc(OCC(=O)N2CCCC2)cc(C)c1Cl | – | – | 84 | – | – | –
CN(C)c1ccc(/C=C/c2ccc3ccccc3[n+]2C)cc1 | – | -14 | – | – | – | –
CC(C)c1c(O)nc(SCC(=O)N2CCCCC2)[nH]c1=O | 10 | – | – | – | – | –
COC(=O)CCS(=O)(=O)c1nc(-c2ccccc2)cc(C(F)(F)F)n1 | – | -4.6 | – | – | – | –
O=C(CCl)NC(=O)NC12CC3CC(CC(C3)C1)C2 | – | – | – | – | -6 | –
O=C(CC(=O)c1c(F)cccc1Cl)c1ccccc1O | – | – | 84 | – | – | –
CCN(CC)C(=O)CSc1ncccc1-c1nc2ccccc2[nH]1 | – | – | – | – | – | –
COc1cc(CNCc2ccco2)ccc1OCc1ccccc1 | – | – | – | – | – | –
CC1=CC(=O)N(c2ccc(C)cc2)C1c1ccc(Cl)cc1 (stereo not drawn) | – | -4.5 | – | – | – | –
COc1cc(/C=C/C(=O)OCC(=O)Nc2c(C)n(C)n(-c3ccccc3)c2=O)ccc1O | – | – | – | – | – | –
CCOC(=O)/C(=C/c1ccc(OC(=O)c2ccncc2)cc1)C(C)=O | – | – | – | – | – | –
c1ccc2c(NCC3CCCO3)nc(N3CCOCC3)nc2c1 (stereo not drawn) | – | – | – | – | – | –
CC(C)(C)C1CCC(OC(=O)C[N+]2(C)CCCCC2)CC1 (stereo not drawn) | – | – | – | – | – | –
O=C(CN1CCCC1)Nc1ccccc1Sc1ccccc1 | – | -4.2 | – | – | – | –
O=C(Cc1coc2cc3c(cc12)CCC3)NCC1(N2CCCCC2)CCCCC1 | – | -4.66 | – | – | – | –
c1ccc(-c2cnc(SCCN3CCOCC3)n2CC2CCCO2)cc1 (stereo not drawn) | – | – | – | – | -5 | –
Cc1ccc(-c2nnc(SCC(=O)NC3CCCC3)n2C)cc1 | – | – | – | – | – | –
NCCOc1ccccc1-c1ccccc1 | – | – | – | – | – | –
Cc1ccc(S(=O)(=O)Nc2ccc3c(c2)nc(CCN2CCCCC2)n3C)cc1 | – | – | – | – | – | –
CCCCCCCCCCCC(=O)NC(C(=O)O)C(O)c1ccccc1 (stereo not drawn) | – | – | – | – | -6 | –
Oc1cccc(Nc2nc(NCC3CCCO3)c3ccccc3n2)c1 (stereo not drawn) | – | -8.1 | – | – | – | –
COc1ccc(/C=N/Nc2cc(C)nc(-n3nc(C)cc3C)n2)cc1 | 19 | – | – | – | – | –
CC12CCCCN1CCCc1c2[nH]c2ccccc12 (stereo not drawn) | – | – | 91 | – | – | –
